Assay outcomes (PubChem BioAssay)
Compounds with a hit are over-represented: about 4% of the library has one in this group of screens.
S1P3 antag = S1P3 receptor antagonists, primary screen, cell-based; Sphingosine 1-phosphate receptor 3 (Homo sapiens), Q99500; CHO S1P3 NFAT-BLA reporter, FRET fluorescence, antagonist mode; inhibition, % at 4.98 µM; 170,000 compounds, 0.27% hits; AID 485, 2006;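 active = inhibition above the plate cutoff, the mean inhibition of test wells on that plate plus 3 SD, cut at about 28% in these data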;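 also: cells challenged with S1P at its EC80 of 0.8 µM; blue over green emission ratio from cleaved BLA substrate after 4 h stimulation; 0% = S1P-stimulated wells and 100% = unstimulated DMSO-only wells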
Target sequence (Q99500 whole entry, looked up): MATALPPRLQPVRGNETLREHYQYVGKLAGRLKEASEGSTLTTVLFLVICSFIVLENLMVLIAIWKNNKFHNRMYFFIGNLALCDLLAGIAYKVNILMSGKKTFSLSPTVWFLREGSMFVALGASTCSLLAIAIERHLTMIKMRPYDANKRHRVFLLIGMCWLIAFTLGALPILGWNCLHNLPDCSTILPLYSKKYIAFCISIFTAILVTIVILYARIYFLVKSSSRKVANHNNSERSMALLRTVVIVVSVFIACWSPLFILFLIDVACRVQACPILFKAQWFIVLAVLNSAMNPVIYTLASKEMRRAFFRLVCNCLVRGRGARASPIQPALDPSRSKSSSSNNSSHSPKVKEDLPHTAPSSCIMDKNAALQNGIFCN
Hsp70 activator = Hsp70 transcriptional activators, primary screen, cell-based, HeLa, Hsp70 promoter luciferase, luminescence, 10 µM; HeLa Hsp70 promoter luciferase reporter; scaled: vehicle 0, proteasome-inhibitor control 100%; activation, % at 10 µM; 200,000 compounds, 0.04% hits; AID 1203, 2008;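 active = activation above the mean across all tested compounds plus 3 SD, cutoff set per campaign, cut at about 5.5% in these data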;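 also: 100% = MG132 at 30 µM as the positive control and 0% = DMSO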
MDM2 E3 inh = MDM2-luciferase reporter signal enhancers, primary screen, MDM2 E3 ligase inhibitor project, cell-based, luminescence, 1536-well; E3 ubiquitin-protein ligase Mdm2 (Homo sapiens), Q00987; cell-based MDM2 ubiquitination luciferase reporter, 2 h; 0 = plate control, 100 = twice control, blank-subtracted; signal enhancement, % at 5 µM; 210,000 compounds, 0.11% hits; AID 1230, 2008;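 active = signal enhancement of 30% or more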;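 also: luminescence tracks abundance of the self-degrading MDM2-luciferase fusion protein; higher signal means inhibition of MDM2 E3 ligase activity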
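Buffer or medium: Cells held in DMEM | Assay system: Stable mammalian line carrying autodegrading MDM2–luciferase fusion reporter | Quantity: 2000 cells/well | Times: 4 h settle plus 2 h compound, 37 °C | Doses: One concentration, 5 µM, with 0.2% DMSO | Technique: Luminescence with SteadyLite reagent, 15 min at room temperature | Benchmarks: Plate controls and plate blanks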
CHOP inhibitor = inhibitors of CHOP promoter induction, primary screen, cell-based, unfolded protein response, luciferase reporter. inhibition, % at 10 µM. 220,000 compounds, 3.8% hits. CHO-K1 CHOP-promoter luciferase, tunicamycin-induced, 15-18 h;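 active = compounds that reduced the stress-induced luciferase reporter signal by more than about 70% of percent inhibition, limit read from the data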;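 also: 0% = tunicamycin plus vehicle and 100% = wells without tunicamycin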
Numbers without * were called inactive; · = no result shown.

SMILES	S1P3 antag	Hsp70 activator	MDM2 E3 inh	CHOP inhibitor
COC(=O)C(Cc1c[nH]c2ccccc12)N1CCS(=O)(=O)CC1 (configuration not stated)	-6	0	2	12
C=CCn1c2ccccc2c2nnc(SC(CC)C(=O)Nc3sc4c(c3C#N)CCCC4)nc21 (configuration not stated)	·	0	-1	17
O=C(/C=C/c1cccnc1)/C=C/c1cccnc1	-3	·	39*	97*
COc1ccc(-c2noc(CN3CCC(Cc4ccccc4)CC3)n2)cc1	-8	0	-1	60
CCCCN1C=CC(=C2C(=O)c3ccccc3C2=O)C=C1	-13	-1	-98	94*
S=C(NCCSCc1ccccc1Cl)Nc1ccccc1	·	0	-4	71*
O=C(C1CCC(Cn2c(=S)[nH]c3ccccc3c2=O)CC1)N1CCN(c2ccccc2)CC1 (configuration not stated)	-17	0	·	·
COc1ccc(-c2nn(-c3ccccc3)cc2C(=O)N/N=C/c2ccc([N+](=O)[O-])o2)cc1	-6	0	-10	90*
COC(=O)C(=Nc1ccccc1)/C(C(=O)C(=O)N(C)c1ccccc1)=C(\O)c1ccccc1	1	·	11	-25
Cc1cc(=O)n2nc(-c3ccc(C(F)(F)F)cc3)sc2n1	·	0	-11	75*
CCOC(=O)c1sc(Nc2ccc(F)cc2)nc1C	-22	0	3	-29
COc1ccc(N2CCN(CCCNC(=O)C3CCC(CNc4nc(=S)[nH]c5ccccc45)CC3)CC2)cc1 (configuration not stated)	-22	0	-2	39
Cc1ccc(C2c3c(oc4ccccc4c3=O)C(=O)N2c2nncs2)cc1 (configuration not stated)	7	·	-8	31
O=C1/C(=C/c2ccccn2)COc2ccccc21	-14	0	-11	-48
CC(C)(C)c1ccc(OCc2nc(-c3ccccn3)no2)c(Br)c1	-15	0	-1	68
COc1ccc(-c2nc(CSCC(=O)N3CCN(c4cccc(C)c4)C(C)C3)c(C)o2)cc1OC (configuration not stated)	10	0	-12	76*
CCOC(=O)c1cnc2c(OC)cccc2c1N1CCN(c2ccc(OC)cc2)CC1	5	0	-2	83*
Cc1nc2oc3c(=O)[nH]cnc3c2c2c1COC(C)(C)C2	-15	·	7	-17
CCCCCCCCn1c(=O)c(C(=O)OC)c(N)c2ccccc21	-1	·	-15	66
Cc1cccc(/C=c2\s/c(=C\C(=O)C(C)(C)C)[nH]c2=O)c1	·	0	-13	19
COc1cc(SC#N)ccc1N=Cc1c(C)[nH]n(-c2ccc(C)c(C)c2)c1=O	-9	0	-11	107*
O=C(c1ccc(Cl)cc1)C(Cn1cncn1)C(Sc1ccccc1)c1ccccc1 (configuration not stated)	·	0	-16	78*
O=[N+]([O-])c1ccc(/C=N/n2cnc3ccccc32)s1	2	0	-9	83*
COC(=O)c1sccc1NC(=S)N1CC(C)CC(C)C1 (configuration not stated)	·	0	1	93*
CCSc1nc2ccc(N3C(=O)C4C5C=CC(C5)C4C3=O)cc2s1 (configuration not stated)	-8	0	-11	10
SMILES	S1P3 antag	Hsp70 activator	MDM2 E3 inh	CHOP inhibitor
COc1cc(/C=N/N=C(N)N)ccc1OCc1ccc(Cl)cc1	-7	0	-28	78*
Cc1ccc(C)c(NC(=O)C(Sc2nc3ccc(C)cc3[nH]2)c2ccccc2)c1 (configuration not stated)	9	0	1	73*
Cc1cc(C(=O)CSc2nnc(-c3cccs3)o2)c(C)n1-c1ccccc1	-14	0	-46	·
Cc1ccc2c(c1)C1(C)C(C(C)(C)N2C=O)C1(Cl)Cl (configuration not stated)	-2	·	-10	6
O=C(O)CCCNS(=O)(=O)/C=C/c1ccccc1	-2	0	-11	-7
CCOC(=O)c1cccc(NC(=O)/C=C/c2cccc([N+](=O)[O-])c2)c1	·	0	-5	84*
COc1ccc(C(=O)N2CCN(c3ccc([N+](=O)[O-])c(NCCc4ccc(OC)c(OC)c4)c3)CC2)cc1	4	0	-34	81*
NC(=S)N1OC[C@@H]2COc3ccc4ccccc4c3[C@@H]21	-3	0	-30	77*
O=[N+]([O-])c1ccc(N=Nc2c(Cl)cc(O)cc2Cl)cc1	3	·	-47	102*
CCOC(=O)Cc1csc(NC(=O)NC2(C(F)(F)F)Oc3ccccc3O2)n1	·	0	-15	92*
N#CC1=C(N)Oc2cc3c(cc2C1c1ccc(Cl)cc1)OCO3 (configuration not stated)	72*	0	5	23
COc1cc(NC(=O)c2ccco2)c(OC)cc1NC(=O)CCC(=O)Nc1cc(C)cc(C)c1	-12	0	-5	76*
CC1=C(C(=O)OCC(C)C)C(c2cccc(F)c2)N2C(=O)C(C)SC2=N1 (configuration not stated)	14	0	1	78*
O=C(CCSc1ccccc1)NC(=O)COC(=O)C1CCCCC1	-9	0	-6	70*
Cc1ccc(Sc2cc(NCCCO)c([N+](=O)[O-])c3nonc23)cc1	-11	·	·	15
Cc1cc(NCCN2CCOCC2)n2ncc(-c3ccc(Cl)cc3)c2n1	-3	0	·	·
CC(=O)Nc1ccc(-c2nnc(SCC(=O)Nc3ccc4c(c3)oc3ccccc34)n2C)cc1	·	0	-5	29
O=C(COc1ccc(/C=N/NC(=O)C(=O)N2CCCCC2)cc1)Nc1ccccc1Cl	-8	0	-7	1
Cc1cccc(NS(=O)(=O)c2cc(NC(=O)CC(=O)c3ccc([N+](=O)[O-])cc3)ccc2C)c1	-5	0	-7	93*
CCOC(=O)N1CCN(S(=O)(=O)c2ccc(C(=O)Nc3nc4c(s3)CC(C)CC4)cc2)CC1 (configuration not stated)	23	0	-37	93*
CC1CCc2c(sc(NC(=O)CSc3nnc(-c4ccccc4)o3)c2C#N)C1 (configuration not stated)	-7	0	-5	74*
O=C(NCC1CCCO1)c1sc2cc(Cl)ccc2c1Cl (configuration not stated)	-1	0	-21	-22
Cc1ccc2[nH]c(=O)c(-c3nc4cc(C)ccn4c3NCc3ccco3)cc2c1	25	0	-15	93*
Cc1ccc(C(=O)NCC(=O)OCC(=O)c2cc(C)n(Cc3ccco3)c2C)cc1	1	0	-17	15
COc1cc(C(=O)Nc2cccc(-c3nc4cc(C)cc(C)c4o3)c2)cc(OC)c1OC	12	0	-3	76*
SMILES	S1P3 antag	Hsp70 activator	MDM2 E3 inh	CHOP inhibitor
COc1ccc(C(=O)N2CCN(c3ccc([N+](=O)[O-])c(-n4nc(C)cc4C)c3)CC2)cc1	-3	0	2	-3
c1ccc(-n2nc3c(ccc4cnnc43)[nH]2)cc1	7	0	-18	86*
CC(C)CC(=O)Nc1ccc(-c2nnn(CC(=O)NCc3ccco3)n2)cc1	-10	0	-14	-13
Cc1ccc2c(c1)C=CC(C)(C)S2=O (configuration not stated)	-11	0	118*	4
CCCc1nnc(NC(=O)Cn2c(=O)oc3ccccc32)s1	-25	0	-19	11
CC(=O)OC1CC(c2cc(C(C)(C)C)c(O)c(C(C)(C)C)c2)=NO1 (configuration not stated)	-1	·	-8	21
CC1(C)CC(N(Cc2ccc(F)cc2)C(=O)c2ccc(F)cc2)CCO1 (configuration not stated)	-4	·	-21	11
CCn1c(-c2cc(-c3ccc(C)c(C)c3)nc3ccccc23)n[nH]c1=S	-2	2	-1	76*
Cc1[nH]n(C(N)=S)c(=O)c1N=Nc1ccc2ccccc2c1	-12	0	-3	13
